Active and inactive are the calls of the source. No cut-off for these calls is given here.
Columns and labels:
[1] = Aqueous solubility of the compound after 1 hr at pH 7.4; type: physicochemical; conditions: buffer, pH 7.4, 1 h
Mus musculus [2] = experiment: Effect on morphine-dependence in CD1 mouse assessed as decrease in naloxone-precipitated rearing at 0.05 mg/kg, ip administered chronically 15 mins prior to each morphine challenge relative to vehicle-treated control; type: functional, organism-based; set-up: dose 0.05 mg/kg
Outline: (§1)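 Acquisition of morphine dependence in mice, tested with repeated ip dosing (racemate 0.05 mg/kg, enantiomers 0.025 mg/kg). Withdrawal was precipitated by naloxone. Scored signs were jumping frequency and somatic signs (rearing, forepaw tremors, teeth chatter). Groups were compared with vehicle and with the morphine group.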

[3] = target: T1, 5-hydroxytryptamine receptor 1A (Homo sapiens, UniProt P08908); experiment: Displacement of [3H]8-OH-DPAT from human 5HT1A receptor expressed in HeLa cells after 30 mins; type: cell-based
T1 sequence (P08908 whole entry): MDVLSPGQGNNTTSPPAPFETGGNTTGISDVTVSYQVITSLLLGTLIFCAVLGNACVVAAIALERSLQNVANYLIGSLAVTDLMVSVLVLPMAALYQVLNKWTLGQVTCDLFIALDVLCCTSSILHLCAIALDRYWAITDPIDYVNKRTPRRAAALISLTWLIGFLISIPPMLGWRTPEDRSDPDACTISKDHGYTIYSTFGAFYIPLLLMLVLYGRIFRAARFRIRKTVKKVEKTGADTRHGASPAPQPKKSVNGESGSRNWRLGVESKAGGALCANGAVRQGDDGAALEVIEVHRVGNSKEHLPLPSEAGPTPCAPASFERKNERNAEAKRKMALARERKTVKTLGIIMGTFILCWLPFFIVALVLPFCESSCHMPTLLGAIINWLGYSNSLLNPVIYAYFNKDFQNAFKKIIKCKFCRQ
Outline: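 pKi is derived from displacement of [3H]-8-OH-DPAT binding at human cloned 5-HT1A receptor. Values are means ± SEMs of 3–6 separate experiments.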

Mus musculus [4] = experiment: Effect on morphine-dependence in CD1 mouse assessed as decrease in naloxone-precipitated rearing at 0.05 mg/kg, ip administered acutely 15 mins prior to naloxone challenge relative to vehicle-treated control; type: functional, organism-based; set-up: dose 0.05 mg/kg
Outline: as §1, with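 “Expression” for “Acquisition”, “a single acute” for “repeated”, “dose” for “dosing”, “naloxone in control and morphine-treated mice.” for “naloxone.”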

Mus musculus [5] = experiment: Effect on morphine-dependence in CD1 mouse assessed as decrease in naloxone-precipitated teeth chatter at 0.05 mg/kg, ip administered chronically 15 mins prior to each morphine challenge relative to vehicle-treated control; type: functional, organism-based; set-up: dose 0.05 mg/kg; outline: as §1
[6] = target: T2, Alpha-2C adrenergic receptor (Homo sapiens) (UniProt P18825); experiment: Agonist activity at human alpha2C adrenoceptor expressed in CHO cells assessed as extracellular acidification measured after 4 mins by cytosensor microphysiometric analysis relative to control; type: functional, cell-based
T2 sequence (whole entry): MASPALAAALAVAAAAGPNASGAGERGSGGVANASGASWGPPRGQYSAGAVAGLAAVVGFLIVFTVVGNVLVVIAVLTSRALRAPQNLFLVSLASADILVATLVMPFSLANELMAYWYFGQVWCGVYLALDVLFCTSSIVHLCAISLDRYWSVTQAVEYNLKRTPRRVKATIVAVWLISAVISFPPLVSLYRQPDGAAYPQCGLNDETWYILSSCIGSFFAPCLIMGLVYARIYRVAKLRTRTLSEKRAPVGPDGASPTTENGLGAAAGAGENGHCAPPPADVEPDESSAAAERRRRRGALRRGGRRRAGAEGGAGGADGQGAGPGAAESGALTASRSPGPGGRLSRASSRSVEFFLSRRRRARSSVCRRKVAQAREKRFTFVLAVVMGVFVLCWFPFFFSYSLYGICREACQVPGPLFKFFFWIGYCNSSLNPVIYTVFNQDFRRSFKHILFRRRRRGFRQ
Outline: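 Binding and functional assays run on CHO cells expressing recombinant human α2-AR subtypes. Functional read-outs are agonist potency (pEC50) with intrinsic activity (ia), or antagonist pKb. Affinity is reported as pKi. Values are means ± SEMs of 3–6 separate experiments.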

[7] = Permeability of the compound at 10 uM after 4 hrs by PAMPA assay; type: ADME
Mus musculus [8] = experiment: Antidepressant activity in CD1 mouse assessed as decrease in immobility time at 0.05 mg/kg, ip after 15 mins by forced swim test relative to vehicle-treated control; type: functional, organism-based; set-up: dose 0.05 mg/kg
Outline: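 Mouse forced swimming test with immobility time as the read-out. Single ip doses were 0.012, 0.025, 0.05, 0.2 or 0.5 mg/kg, with fluoxetine 20 mg/kg ip as reference. Results are compared against vehicle-treated mice and given as means ± SEMs of 8–9 animals.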

Mus musculus [9] = experiment: Effect on morphine-dependence in CD1 mouse assessed as decrease in naloxone-precipitated jumping at 0.05 mg/kg, ip administered chronically 15 mins prior to each morphine challenge relative to vehicle-treated control; type: functional, organism-based; set-up: dose 0.05 mg/kg; outline: as §1
Mus musculus [10] = experiment: Effect on morphine-dependence in CD1 mouse assessed as decrease in naloxone-precipitated teeth chatter at 0.05 mg/kg, ip administered acutely 15 mins prior to naloxone challenge relative to vehicle-treated control; type: functional, organism-based; set-up: dose 0.05 mg/kg
Outline: as §1, with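 “Expression” for “Acquisition”, “a single acute” for “repeated”, “dose” for “dosing”, “naloxone in control and morphine-treated mice.” for “naloxone.”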

Mus musculus [11] = experiment: Effect on morphine-dependence in CD1 mouse assessed as decrease in naloxone-precipitated forepaw tremors at 0.05 mg/kg, ip administered acutely 15 mins prior to naloxone challenge relative to vehicle-treated control; type: functional, organism-based; set-up: dose 0.05 mg/kg
Outline: as §1, with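 “Expression” for “Acquisition”, “a single acute” for “repeated”, “dose” for “dosing”, “naloxone in control and morphine-treated mice.” for “naloxone.”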

Mus musculus [12] = experiment: Effect on morphine-dependence in CD1 mouse assessed as decrease in naloxone-precipitated jumping at 0.05 mg/kg, ip administered acutely 15 mins prior to naloxone challenge relative to vehicle-treated control; type: functional, organism-based; set-up: dose 0.05 mg/kg
Outline: as §1, with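 “Expression” for “Acquisition”, “a single acute” for “repeated”, “dose” for “dosing”, “naloxone in control and morphine-treated mice.” for “naloxone.”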

Mus musculus [13] = experiment: Effect on morphine-dependence in CD1 mouse assessed as decrease in naloxone-precipitated forepaw tremors at 0.05 mg/kg, ip administered chronically 15 mins prior to each morphine challenge relative to vehicle-treated control; type: functional, organism-based; set-up: dose 0.05 mg/kg; outline: as §1

**Q.** Which results are given for `CC(Oc1ccccc1CC1CC1)C1=NCCN1` (racemic) [CYCLOMETHYLINE]?
**A.** solubility [1]: soluble; Activity (Mus musculus [2]): Active; Ki [3]: 10.5 nM; Activity (Mus musculus [4]): Active; Activity (Mus musculus [5]): Active; Intrinsic activity [6]: 0.8; permeability [7]: permeable; Activity (Mus musculus [8]): Active; Activity (Mus musculus [9]): Active; Activity (Mus musculus [10]): Active; Activity (Mus musculus [11]): Active; Activity (Mus musculus [12]): Active; Activity (Mus musculus [13]): Active
